Source: paper PMC11068032 (Journal of medicinal chemistry, 2023)

Columns and labels:
[1] = tested on: AR protein level in T98G cells; assay: AR downregulation in T98G cells by Western blotting; type: cell-based, human; conditions: for AR downregulation activity at 50 nM / AR downregulation activity at 100 nM: 12 h; for AR protein level: 25, 50, and 100 nM
In short: (§1)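 Cells in 6-well plates treated with test compound or DMSO (T98G screens at 100 or 50 nM for 12 h). Lysed in RIPA with protease inhibitors (10 min on ice), spun at 10,000g for 10 min, protein by BCA. 50 µg resolved on 10% SDS-PAGE, transferred to PVDF, blocked 2 h in 5% milk/TBS-T. Anti-AR or anti-AR-V7 primary overnight at 4 °C, secondary 60 min at RT, chemiluminescence. Band gray values quantified.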

[2] = target: T1, α-crystallin (chaperone function domain of HSP27) (Bos taurus, UniProt P02470+P02510); assay: HSP27 chaperone activity assay; type: biochemical; conditions: for inhibition of in vitro chaperone function of HSP27: 10 μM (Figure 3), α-crystallin present; for interference with DTT-induced insulin aggregation: without chaperone protein, 10 μM or below
T1 sequence (P02470 1-173): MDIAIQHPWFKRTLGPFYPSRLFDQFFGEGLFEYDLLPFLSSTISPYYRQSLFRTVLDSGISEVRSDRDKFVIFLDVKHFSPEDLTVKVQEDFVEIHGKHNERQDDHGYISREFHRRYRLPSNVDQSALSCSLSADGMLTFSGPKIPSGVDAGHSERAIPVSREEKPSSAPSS
T1 sequence (P02510 1-175): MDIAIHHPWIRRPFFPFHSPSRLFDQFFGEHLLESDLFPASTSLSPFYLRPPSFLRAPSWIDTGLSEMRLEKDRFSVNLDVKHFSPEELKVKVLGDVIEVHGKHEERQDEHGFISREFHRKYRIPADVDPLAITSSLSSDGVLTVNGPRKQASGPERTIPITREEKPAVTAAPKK
In short: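 Chaperone assay: insulin (from 1 mg/mL stock) with α-crystallin, the HSP27 chaperone domain (from 5 mg/mL stock), and test compound in PBS. Preincubated 5 min at 37 °C, then aggregation started with DTT (from 1 M stock). A400 read every 3 min for up to 2 h. Controls were insulin with or without α-crystallin in 0.1% DMSO. Three independent experiments, each in triplicate; mean curves.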

[3] = tested on: AR protein level in U87 cells; assay: AR downregulation in U87 cells by Western blotting; type: cell-based, human; conditions: 25, 50, and 100 nM
In short: as §1

[4] = tested on: AR in U87 cells; assay: AR immunofluorescence assay in U87 cells; type: cell-based, human; conditions: 50 nM, 12 h, compared to the control
In short: (§2)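 Cells were grown on coverslips for 24 h, then given test compound at 50 nM for 12 h. Fixed in 4% paraformaldehyde (10 min), permeabilized with 0.1% Triton X-100 (10 min) and blocked in 1% BSA (30 min). Anti-AR primary 1 h, fluorescent secondary 1 h, nuclei stained with DAPI 1 µg/mL for 10 min, then imaged by fluorescence microscopy.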

[5] = tested on: U87 xenograft tumor; assay: U87 xenograft tumor model in nude mice; type: in vivo; conditions: for nude mice body weight / tumor size / tumor weight: 20 mg/kg IP every other day; for nude mice body weight / tumor size: 2 weeks; for tumor size / tumor weight / AR protein level in tumors: vs control; for tumor weight: end of experiment; for AR protein level in tumors: 20 mg/kg IP, Western blotting of tumor lysates
In short: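 Nude mice (5–6 weeks) received U87 cells (5 × 10^6 in PBS) subcutaneously into both flanks; n = 4/group, 8 tumors/group. At about 50 mm3, mice got vehicle (DMSO) or test compound 20 mg/kg in PBS IP three times weekly for 14 days. Calipers three times weekly, V = 2/3 d1 × d2², body weight recorded. At end: CO2 euthanasia, tumors weighed, two tumors per mouse pooled and homogenized in RIPA for AR blotting.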

[6] = tested on: AR-V7 in T98G cells; assay: Mutated AR; type: cell-based, human; conditions: Western blotting
In short: as §1

[7] = tested on: AR in T98G cells; assay: AR immunofluorescence assay in T98G cells; type: cell-based, human; conditions: 50 nM, 12 h, compared to the control
In short: as §2

[8] = Maximum-tolerated dose; type: in vivo; conditions: 100 mg/kg per day IP for 10 days; for body weight growth rate / hematology, profile of the blood / tissue staining (H&E) of kidney, spleen, lung, liver, and heart: vs control group
In short: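 Twelve C57BL/6 mice randomised into three groups (vehicle DMSO, or test compound in PBS), dosed IP daily and euthanised after 10 days. Body weight recorded daily. Nonfasted cardiac blood drawn immediately after euthanasia for automated haematology analysis. Heart, liver, spleen, lung and kidney rinsed in PBS, formalin-fixed, ethanol-dehydrated, xylene-cleared, paraffin-embedded and H&E-stained.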

[9] = tested on: AR-overexpressed GBM cell lines U87 and T98G; type: cell-based, human; conditions: summary of Table 1
In short: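 MTT assay in T98G and U87 cells kept in RPMI1640 or DMEM with 10% FBS and penicillin/streptomycin at 37 °C, 5% CO2. MTT 1 mg/mL for 2 h at 37 °C, formazan dissolved in DMSO, A570 read. Eight replicates; IC50 by nonlinear regression.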

Compound: COc1ccc(OC)c(COc2cc(NC(=O)c3ccc4c(c3)OCO4)ccc2NS(C)(=O)=O)c1 [Compound 4, N-(3-((2,5-Dimethoxybenzyl)oxy)-4-(methylsulfonamido)phenyl)benzo[d][1,3]dioxole-5-carboxamide]
- AR downregulation activity at 50 nM [1]: potent AR downregulation activity
- AR downregulation activity at 100 nM [1]: significant AR downregulation activity
- AR protein level [1]: significantly downregulate
- inhibition of in vitro chaperone function of HSP27 [2]: significantly inhibit
- inhibition at 10 µM ([2]; read-out: inhibition of the chaperone function): > 50%
- interference with DTT-induced insulin aggregation [2]: do not interfere
- AR protein level [3]: significantly downregulate
- fluorescence intensities of AR [4]: decreased
- nude mice body weight [5]: not affected
- tumor size [5]: significantly decreased
- tumor weight [5]: significantly decrease
- AR protein level in tumors [5]: significantly decreased
- mutated AR (AR-V7) level [6]: downregulate
- fluorescence intensities of AR [7]: decreased
- condition observation (signs of toxicity such as dehydration, acute pain, or distress) [8]: do not show any sign of toxicity
- body weight growth rate [8]: no growth rate difference
- hematology, profile of the blood [8]: no change
- tissue staining (H&E) of kidney, spleen, lung, liver, and heart [8]: no substantial histological abnormalities

Compound: COc1ccc(OC)c(COc2cc(NC(=O)c3ccc([N+](=O)[O-])cc3)ccc2NS(C)(=O)=O)c1 [Compound 13, N-(3-((2,5-Dimethoxybenzyl)oxy)-4-(methylsulfonamido)phenyl)-4-nitrobenzamide]
- AR downregulation activity at 100 nM [1]: significant AR downregulation activity

Compound: COc1ccc(OC)c(COc2cc(NC(=O)c3cccc(Br)c3)ccc2NS(C)(=O)=O)c1 [Compound 15, 3-Bromo-N-(3-((2,5-dimethoxybenzyl)oxy)-4-(methylsulfonamido)phenyl)benzamide]
- AR downregulation activity at 100 nM [1]: significant AR downregulation activity

Compound: COc1ccc(OC)c(COc2cc(NC(=O)c3ccc(SC)cc3)ccc2NS(C)(=O)=O)c1 [Compound 19, N-(3-((2,5-Dimethoxybenzyl)oxy)-4-(methylsulfonamido)phenyl)-4-(methylthio)benzamide]
- AR downregulation activity at 100 nM [1]: significant AR downregulation activity

Compound: COc1ccc(OC)c(COc2cc(NC(=O)c3ccc4ccccc4c3)ccc2NS(C)(=O)=O)c1 [Compound 26, N-(3-((2,5-Dimethoxybenzyl)oxy)-4-(methylsulfonamido)phenyl)-2-naphthamide]
- AR downregulation activity at 50 nM [1]: potent AR downregulation activity
- AR downregulation activity at 100 nM [1]: significant AR downregulation activity
- AR protein level [1]: significantly downregulate
- inhibition of in vitro chaperone function of HSP27 [2]: significantly inhibit
- interference with DTT-induced insulin aggregation [2]: do not interfere
- AR protein level [3]: significantly downregulate
- fluorescence intensities of AR [4]: decreased
- nude mice body weight [5]: not affected
- tumor size [5]: significantly decreased
- tumor weight [5]: significantly decrease
- AR protein level in tumors [5]: significantly decreased
- mutated AR (AR-V7) level [6]: downregulate
- fluorescence intensities of AR [7]: decreased
- condition observation (signs of toxicity such as dehydration, acute pain, or distress) [8]: do not show any sign of toxicity
- body weight growth rate [8]: no growth rate difference
- hematology, profile of the blood [8]: no change
- tissue staining (H&E) of kidney, spleen, lung, liver, and heart [8]: no substantial histological abnormalities

Compound: CCCCCC(=O)Nc1ccc(NS(C)(=O)=O)c(OCc2cc(OC)ccc2OC)c1 [Compound 30, N-(3-((2,5-Dimethoxybenzyl)oxy)-4-(methylsulfonamido)phenyl)hexanamide]
- activity in GBM cell growth inhibition (SAR wording) [9]: lower activity

Compound: COc1ccc(OC)c(COc2cc(NC(=O)c3ccc(OC(F)(F)F)cc3)ccc2NS(C)(=O)=O)c1 [Compound 33, N-(3-((2,5-Dimethoxybenzyl)oxy)-4-(methylsulfonamido)phenyl)-4-(trifluoromethoxy)benzamide]
- AR downregulation activity at 100 nM [1]: significant AR downregulation activity

Compound: COc1ccc(OC)c(COc2cc(NC(=O)c3ccccc3C)ccc2NS(C)(=O)=O)c1 [Compound 34, N-(3-((2,5-Dimethoxybenzyl)oxy)-4-(methylsulfonamido)phenyl)-2-methylbenzamide]
- AR downregulation activity at 100 nM [1]: significant AR downregulation activity

Compound: COc1ccc(OC)c(COc2cc(NC(=O)c3cccs3)ccc2NS(C)(=O)=O)c1 [Compound 35, N-(3-((2,5-Dimethoxybenzyl)oxy)-4-(methylsulfonamido)phenyl)thiophene-2-carboxamide]
- activity in GBM cell growth inhibition (SAR wording) [9]: lower activity
- AR downregulation activity at 100 nM [1]: significant AR downregulation activity

Compound: COc1ccc(OC)c(COc2cc(NC(=O)c3ccno3)ccc2NS(C)(=O)=O)c1 [Compound 36, N-(3-((2,5-Dimethoxybenzyl)oxy)-4-(methylsulfonamido)phenyl)isoxazole-5-carboxamide]
- activity in GBM cell growth inhibition (SAR wording) [9]: lower activity
- AR downregulation activity at 100 nM [1]: significant AR downregulation activity

Compound: COc1ccc(OC)c(COc2cc(NC(=O)CCCC(=O)Nc3ccc(NS(C)(=O)=O)c(OCc4cc(OC)ccc4OC)c3)ccc2NS(C)(=O)=O)c1 [Compound 37, N1,N5-Bis(3-((2,5-dimethoxybenzyl)oxy)-4-(methylsulfonamido)phenyl)glutaramide]
- activity in GBM cell growth inhibition (SAR wording) [9]: poor activity
- AR downregulation activity at 100 nM [1]: significant AR downregulation activity

Compound: COc1ccc(OC)c(COc2cc(NC(=O)COCC(=O)Nc3ccc(NS(C)(=O)=O)c(OCc4cc(OC)ccc4OC)c3)ccc2NS(C)(=O)=O)c1 [Compound 38, 2,2′-Oxybis(N-(3-((2,5-dimethoxybenzyl)oxy)-4-(methylsulfonamido)phenyl)acetamide)]
- activity in GBM cell growth inhibition (SAR wording) [9]: poor activity

Compound: COc1ccc(OC)c(COc2cc(NC(=O)OCCOC(=O)Nc3ccc(NS(C)(=O)=O)c(OCc4cc(OC)ccc4OC)c3)ccc2NS(C)(=O)=O)c1 [Compound 39, Ethane-1,2-diylbis((3-((2,5-dimethoxybenzyl)oxy)-4-(methylsulfonamido)phenyl)carbamate)]
- activity in GBM cell growth inhibition (SAR wording) [9]: poor activity

Compound: COc1ccc(OC)c(COc2cc(NC(=O)OCCOCCOCCOC(=O)Nc3ccc(NS(C)(=O)=O)c(OCc4cc(OC)ccc4OC)c3)ccc2NS(C)(=O)=O)c1 [Compound 40, (Ethane-1,2-diylbis(oxy))bis(ethane-2,1-diyl)bis((3-((2,5-dimethoxybenzyl)oxy)-4-(methylsulfonamido)phenyl)carbamate)]
- activity in GBM cell growth inhibition (SAR wording) [9]: poor activity

Compound: COc1ccc(OC)c(COc2cc(NC(=O)c3ccc(NC(=O)COCC(=O)Nc4ccc(C(=O)Nc5ccc(NS(C)(=O)=O)c(OCc6cc(OC)ccc6OC)c5)cc4)cc3)ccc2NS(C)(=O)=O)c1 [Compound 42, 4,4′-((2,2′-Oxybis(acetyl))bis(azanediyl))bis(N-(3-((2,5-dimethoxybenzyl)oxy)-4-(methylsulfonamido)phenyl)benzamide)]
- activity in GBM cell growth inhibition (SAR wording) [9]: poor activity
